Results on 24 molecules are retold here after ChEMBL document CHEMBL1143374, “Solution- and solid-phase synthesis and anti-HIV activity of maslinic acid derivatives containing amino acids and peptides” (2009).

The source made the active and inactive calls. The calls are words filed in the database; no cut-off is given here.

The test system of experiment [1] is Human immunodeficiency virus 1. Put plainly: Antiviral activity against HIV1 NL4-3 infected human MT2 cells assessed as viral infection at 10 uM administered 30 mins before viral challenge by luciferase reporter gene activation assay relative to control. Format: functional. A digest of the protocol:
(§1)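 MT-2 cells at 10^6/mL in RPMI 1640 with 10% heat-inactivated FBS, 37 °C, 5% CO2. Cells were pretreated 30 min, then infected with VSV-pseudotyped pNL4-3.Luc.R−E− virus made in 293T cells (200 ng p24). After 20 h: PBS wash, lysis in Tris-phosphate pH 7.8 buffer, luciferase read. Value is % of untreated infected cells (100%), ±S.D.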
On the technique in general: In a reporter assay the amount or activity of a reporter protein is the signal.

In experiment [2] the test system is Human immunodeficiency virus 1. Put plainly: Antiviral activity against HIV1 NL4-3 infected human MT2 cells assessed as viral infection at 25 uM administered 30 mins before viral challenge by luciferase reporter gene activation assay relative to control. It counts as functional. A digest of the protocol:
as §1

For experiment [3], the system named is MT2. Put plainly: Cell cycle arrest in HIV1 NL4-3 infected human MT2 cells assessed as accumulation at S phase at 25 uM administered 30 mins before viral challenge measured after 24 hrs by propidium iodide staining and flow cytometry. Format: functional. A digest of the protocol:
(§2)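 MT-2 cells at 10^6/mL were pretreated 30 min, then infected 24 h with VSV-pseudotyped HIV-1 luciferase virus. Phase percentages were taken; apoptosis was scored as the sub-G0/G1 (hypodiploid) fraction.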

For experiment [4], the system named is MT2. Put plainly: Induction of apoptosis in HIV1 NL4-3 infected human MT2 cells at 10 uM administered 30 mins before viral challenge measured after 24 hrs by propidium iodide staining and flow cytometry. Format: functional. The method in brief:
as §2
A general note: Flow cytometry measures light scatter and fluorescence of single cells or particles in a stream.

Experiment [5] has as its system MT2. Put plainly: Cell cycle arrest in HIV1 NL4-3 infected human MT2 cells assessed as accumulation at G0/G1 phase at 10 uM administered 30 mins before viral challenge measured after 24 hrs by propidium iodide staining and flow cytometry. It counts as functional. The method in brief: as §2
The subject of experiment [6] is MT2. Put plainly: Cell cycle arrest in HIV1 NL4-3 infected human MT2 cells assessed as accumulation at G0/G1 phase at 25 uM administered 30 mins before viral challenge measured after 24 hrs by propidium iodide staining and flow cytometry. Format: functional. A digest of the protocol: as §2
The subject of experiment [7] is MT2. Briefly: Cell cycle arrest in HIV1 NL4-3 infected human MT2 cells assessed as accumulation at G2/M phase at 25 uM administered 30 mins before viral challenge measured after 24 hrs by propidium iodide staining and flow cytometry. It counts as functional. The method in brief:
as §2

For experiment [8], the system named is MT2. Put plainly: Cell cycle arrest in HIV1 NL4-3 infected human MT2 cells assessed as accumulation at S phase at 10 uM administered 30 mins before viral challenge measured after 24 hrs by propidium iodide staining and flow cytometry. Format: functional. The method in brief:
as §2

The subject of experiment [9] is MT2. Put plainly: Induction of apoptosis in HIV1 NL4-3 infected human MT2 cells at 25 uM administered 30 mins before viral challenge measured after 24 hrs by propidium iodide staining and flow cytometry. Format: functional. A digest of the protocol:
as §2

The test system of experiment [10] is MT2. Put plainly: Cell cycle arrest in HIV1 NL4-3 infected human MT2 cells assessed as accumulation at G2/M phase at 10 uM administered 30 mins before viral challenge measured after 24 hrs by propidium iodide staining and flow cytometry. Format: functional. The method in brief:
as §2

Experiment [11] concerns MT2. Put plainly: Induction of apoptosis in HIV1 NL4-3 infected human MT2 cells administered 30 mins before viral challenge measured after 24 hrs by propidium iodide staining and flow cytometry. Format: functional, cell-based. A digest of the protocol:
as §2

For the molecule `C[C@H](NC(=O)CCCNC(=O)[C@]12CCC(C)(C)C[C@H]1C1=CC[C@@H]3[C@@]4(C)C[C@@H](O)[C@H](O)C(C)(C)[C@@H]4CC[C@@]3(C)[C@]1(C)CC2)C(=O)O`, the figures for the Activity in experiment [1] and in experiment [2] were 83.7% and 50.1%, respectively.

On to `CC1(C)CC[C@]2(C(=O)O)CC[C@]3(C)C(=CC[C@@H]4[C@@]5(C)C[C@@H](O)[C@H](O)C(C)(C)[C@@H]5CC[C@]43C)[C@@H]2C1` [MASLINIC ACID], for which the Activity is 17.7% in the experiment with MT2 [3]; 56.3% in experiment [1]; 13.5% with MT2 [4]; 47.9% with MT2 [5]; 23.1% in the experiment on MT2 [6]; 7.5% in the experiment with MT2 [7]. In addition, the Activity in the experiment on MT2 [8] was 20.6%; in the experiment on MT2 [9] it was 51.8%; with MT2 [10] it was 18.4%; in experiment [2], 6.7%.

Regarding `CC1(C)CC[C@]2(C(=O)NCCCCCC(=O)NCC(=O)O)CC[C@]3(C)C(=CC[C@@H]4[C@@]5(C)C[C@@H](O)[C@H](O)C(C)(C)[C@@H]5CC[C@]43C)[C@@H]2C1`, the Activity in experiment [1] was 125.7%; in [2] it was 122.1%.

Consider `COC(=O)CCCNC(=O)[C@]12CCC(C)(C)C[C@H]1C1=CC[C@@H]3[C@@]4(C)C[C@@H](O)[C@H](O)C(C)(C)[C@@H]4CC[C@@]3(C)[C@]1(C)CC2`, for which the results for the Activity in [1] and in [2] were 32.5% and 12%, respectively. Further, the outcome in the experiment with MT2 [11] was Active.

As to `CC(C)[C@H](NC(=O)CCCCCNC(=O)[C@]12CCC(C)(C)C[C@H]1C1=CC[C@@H]3[C@@]4(C)C[C@@H](O)[C@H](O)C(C)(C)[C@@H]4CC[C@@]3(C)[C@]1(C)CC2)C(=O)O`, the Activity in [1] is listed as 83.8%; in experiment [2], 96.5%.

On to `COC(=O)CNC(=O)[C@]12CCC(C)(C)C[C@H]1C1=CC[C@@H]3[C@@]4(C)C[C@@H](O)[C@H](O)C(C)(C)[C@@H]4CC[C@@]3(C)[C@]1(C)CC2`, for which the Activity is given as 75.5% in experiment [1] and 56.3% in experiment [2].

Take `COC(=O)[C@H](C)NC(=O)[C@]12CCC(C)(C)C[C@H]1C1=CC[C@@H]3[C@@]4(C)C[C@@H](O)[C@H](O)C(C)(C)[C@@H]4CC[C@@]3(C)[C@]1(C)CC2`: the Activity in experiment [1] was determined as 63.6%; in experiment [2] it was 8.9%.

With `C[C@H](NC(=O)CCCCCCCCCCNC(=O)[C@]12CCC(C)(C)C[C@H]1C1=CC[C@@H]3[C@@]4(C)C[C@@H](O)[C@H](O)C(C)(C)[C@@H]4CC[C@@]3(C)[C@]1(C)CC2)C(=O)O`, the Activity is given as 71.7% in [1] and 27.6% in experiment [2].

Regarding `CC(C)[C@H](NC(=O)CCCCCCCCCCNC(=O)[C@]12CCC(C)(C)C[C@H]1C1=CC[C@@H]3[C@@]4(C)C[C@@H](O)[C@H](O)C(C)(C)[C@@H]4CC[C@@]3(C)[C@]1(C)CC2)C(=O)O`, the Activity in the experiment with MT2 [3] worked out at 20.5%; in [1], 44.9%; in the experiment on MT2 [4], 2.1%; with MT2 [5] it was 54.6%; in the experiment with MT2 [6] it was 59.2%; in the experiment on MT2 [7], 15.5%. For the same molecule, the Activity with MT2 [8] worked out at 21.4%; in the experiment on MT2 [9], 4.6%; in the experiment on MT2 [10], 21.6%; in experiment [2], 21.2%.

Turning to `CC1(C)CC[C@]2(C(=O)NCC(=O)O)CC[C@]3(C)C(=CC[C@@H]4[C@@]5(C)C[C@@H](O)[C@H](O)C(C)(C)[C@@H]5CC[C@]43C)[C@@H]2C1`, the Activity is on record as 162.1% in experiment [1] and 130.7% in [2].

For the molecule `COC(=O)CCCCCCCCCCNC(=O)[C@]12CCC(C)(C)C[C@H]1C1=CC[C@@H]3[C@@]4(C)C[C@@H](O)[C@H](O)C(C)(C)[C@@H]4CC[C@@]3(C)[C@]1(C)CC2`, the Activity was found to be 66.9% in [1] and 35.6% in experiment [2].

For `CC(C)[C@H](NC(=O)[C@]12CCC(C)(C)C[C@H]1C1=CC[C@@H]3[C@@]4(C)C[C@@H](O)[C@H](O)C(C)(C)[C@@H]4CC[C@@]3(C)[C@]1(C)CC2)C(=O)O`, the Activity in experiment [1] turned out to be 102.8%; in experiment [2] it was 121.2%.

With `CC1(C)CC[C@]2(C(=O)NCCCCCCCCCCC(=O)O)CC[C@]3(C)C(=CC[C@@H]4[C@@]5(C)C[C@@H](O)[C@H](O)C(C)(C)[C@@H]5CC[C@]43C)[C@@H]2C1`, the Activity amounted to 22.2% in the experiment on MT2 [3]; 56.7% in experiment [1]; 3.5% in the experiment with MT2 [4]; 62.6% in the experiment with MT2 [5]; 53.7% in the experiment on MT2 [6]; 18.9% with MT2 [7]. The Activity with MT2 [8] was 18.8%; in the experiment on MT2 [9], 5.2%; in the experiment on MT2 [10], 15.1%; in experiment [2], 21.5%.

For the molecule `CC1(C)CC[C@]2(C(=O)NCCCC(=O)NCC(=O)O)CC[C@]3(C)C(=CC[C@@H]4[C@@]5(C)C[C@@H](O)[C@H](O)C(C)(C)[C@@H]5CC[C@]43C)[C@@H]2C1`, the figures for the Activity in experiment [1] and in [2] were 112.3% and 143.3%, respectively.

Turning to `C[C@H](NC(=O)CCCCCNC(=O)[C@]12CCC(C)(C)C[C@H]1C1=CC[C@@H]3[C@@]4(C)C[C@@H](O)[C@H](O)C(C)(C)[C@@H]4CC[C@@]3(C)[C@]1(C)CC2)C(=O)NCC(=O)O`, the Activity in [1] turned out to be 170.2%; in experiment [2], 89.6%.

With `COC(=O)CCCCCNC(=O)[C@]12CCC(C)(C)C[C@H]1C1=CC[C@@H]3[C@@]4(C)C[C@@H](O)[C@H](O)C(C)(C)[C@@H]4CC[C@@]3(C)[C@]1(C)CC2`, the Activity in experiment [1] was 69.6%; in experiment [2], 36.8%.

On to `C[C@H](NC(=O)[C@]12CCC(C)(C)C[C@H]1C1=CC[C@@H]3[C@@]4(C)C[C@@H](O)[C@H](O)C(C)(C)[C@@H]4CC[C@@]3(C)[C@]1(C)CC2)C(=O)NCC(=O)O`, for which the Activity in experiment [1] was 134.5%; in experiment [2], 184.8%.

On to `CC1(C)CC[C@]2(C(=O)NCCCCCC(=O)O)CC[C@]3(C)C(=CC[C@@H]4[C@@]5(C)C[C@@H](O)[C@H](O)C(C)(C)[C@@H]5CC[C@]43C)[C@@H]2C1`, for which the Activity in experiment [1] amounted to 146.4%; in [2] it was 79.3%.

With `CC(C)[C@H](NC(=O)CCCNC(=O)[C@]12CCC(C)(C)C[C@H]1C1=CC[C@@H]3[C@@]4(C)C[C@@H](O)[C@H](O)C(C)(C)[C@@H]4CC[C@@]3(C)[C@]1(C)CC2)C(=O)O`, the values for the Activity in experiment [1] and in experiment [2] were 66.2% and 130.2%, respectively.

As for `C[C@H](NC(=O)[C@]12CCC(C)(C)C[C@H]1C1=CC[C@@H]3[C@@]4(C)C[C@@H](O)[C@H](O)C(C)(C)[C@@H]4CC[C@@]3(C)[C@]1(C)CC2)C(=O)O`, the Activity in experiment [1] is reported as 124.2%; in [2], 60.9%.

For `C[C@H](NC(=O)CCCCCNC(=O)[C@]12CCC(C)(C)C[C@H]1C1=CC[C@@H]3[C@@]4(C)C[C@@H](O)[C@H](O)C(C)(C)[C@@H]4CC[C@@]3(C)[C@]1(C)CC2)C(=O)O`, the Activity in experiment [1] is 107%; in experiment [2], 70.2%.

For the molecule `COC(=O)[C@@H](NC(=O)[C@]12CCC(C)(C)C[C@H]1C1=CC[C@@H]3[C@@]4(C)C[C@@H](O)[C@H](O)C(C)(C)[C@@H]4CC[C@@]3(C)[C@]1(C)CC2)C(C)C`, the Activity in experiment [1] is 72%; in experiment [2] it was 11.1%.

Regarding `CC1(C)CC[C@]2(C(=O)NCCCCCCCCCCC(=O)NCC(=O)O)CC[C@]3(C)C(=CC[C@@H]4[C@@]5(C)C[C@@H](O)[C@H](O)C(C)(C)[C@@H]5CC[C@]43C)[C@@H]2C1`, the Activity is on record as 85.6% in experiment [1] and 49.8% in experiment [2].

For `CC1(C)CC[C@]2(C(=O)NCCCC(=O)O)CC[C@]3(C)C(=CC[C@@H]4[C@@]5(C)C[C@@H](O)[C@H](O)C(C)(C)[C@@H]5CC[C@]43C)[C@@H]2C1`, the Activity in [1] is 126.4%; in experiment [2] it was 93.8%.
